The values below come from ChEMBL document CHEMBL1135571, “Synthesis and optimization of a new family of type 3 17 beta-hydroxysteroid dehydrogenase inhibitors by parallel liquid-phase chemistry” (J Med Chem, 2002).

As a reminder, the IC50 is the concentration that inhibits the measured activity by half. Lower therefore signals inhibition by little substance. For orientation: inhibition means the change of the read-out against control, counted positive when it falls.

Structures are written as SMILES. Values joined by “and” are separate entries in the source; they are usually repeats but may differ in a detail not shown here. Identical values can stand only once.

For assay [1], the target named is T1, 17-beta-hydroxysteroid dehydrogenase type 3 (Homo sapiens, UniProt P37058).
T1 sequence (P37058 whole entry): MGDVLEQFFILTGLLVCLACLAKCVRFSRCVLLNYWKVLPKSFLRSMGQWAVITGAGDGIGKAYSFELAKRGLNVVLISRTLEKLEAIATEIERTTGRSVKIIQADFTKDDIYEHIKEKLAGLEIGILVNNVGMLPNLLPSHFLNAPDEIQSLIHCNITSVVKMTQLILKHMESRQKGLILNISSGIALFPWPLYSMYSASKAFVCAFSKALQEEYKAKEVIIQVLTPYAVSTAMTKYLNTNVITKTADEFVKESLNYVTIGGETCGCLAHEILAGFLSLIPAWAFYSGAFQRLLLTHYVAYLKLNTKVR
The assay can be described thus: The ability to inhibit the Type-3 17-beta- hydroxysteroid dehydrogenase activity in transfected human embryonic kidney (HEK)-293 cells experiment 3. The format is cell-based, HEK293. A digest of the protocol: (§1)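 Type 3 17β-HSD expressed by calcium phosphate transfection in HEK-293 cells. Cells sonicated in 50 mM sodium phosphate pH 7.4 with 20% glycerol and 1 mM EDTA, then spun at 10 000g for 1 h; the 100 000g microsomal pellet is the enzyme source. Assay at 37 °C in the same buffer with 5 mM NADPH and 0.05 μM [14C]Δ4-dione. Labeled testosterone formed is measured; […].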

The nature of assay [2]: Proliferative activity against Shionogi(AR+) cells at 0.1 uM concentration. The format is functional.
Assay [3] is described as follows: Proliferative activity against Shionogi(AR+) cells at 1 uM concentration. The format is functional.
A short description of assay [4]: Proliferative activity against Shionogi (AR+) cells at 1 uM concentration. The format is functional.
Assay [5] can be described thus: Proliferative activity against Shionogi (AR+) cells at 0.1 uM concentration. The assay is classed as functional.
Assay [6] has as its target T1, 17-beta-hydroxysteroid dehydrogenase type 3. Description: The ability to inhibit the Type-3 17-beta- hydroxysteroid dehydrogenase activity in transfected human embryonic kidney (HEK)-293 cells experiment 2. The format is cell-based, HEK293. A digest of the protocol: as §1
The target is the same in assay [7]. Description: Concentration to inhibit 50% activity of the Type-3 17-beta- hydroxysteroid dehydrogenase. A digest of the protocol:
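Microsomal fraction from HEK-293 cells transfected with type 3 17β-HSD, prepared by sonication and differential centrifugation (10 000g, then 100 000g) in 50 mM sodium phosphate pH 7.4, 20% glycerol, 1 mM EDTA. Incubated at 37 °C with 5 mM NADPH, 0.05 μM [14C]Δ4-dione and a range of inhibitor concentrations. Labeled testosterone formed is measured; IC50 is computed from the 50% inhibition point.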

For assay [8] the target is unchanged. The assay can be described thus: Ability to inhibit the Type-3 17-beta- hydroxysteroid dehydrogenase activity transfected in human embryonic kidney (HEK)-293 cells experiment 3. The assay is classed as cell-based, HEK293.
The target is the same in assay [9]. The assay can be described thus: Ability to inhibit the Type-3 17-beta- hydroxysteroid dehydrogenase activity transfected in human embryonic kidney (HEK)-293 cells experiment 2. The format is cell-based, HEK293.

For the compound `C[C@]12CC[C@](O)(Cc3ccccc3)CC1CC[C@@H]1[C@@H]2CC[C@]2(C)C(=O)CC[C@@H]12` (stereo partly drawn), the IC50 in assay [1] was 98 nM. The compound further yielded an inhibition at 0.1 µM in assay [2] of 27%. The same compound gave an inhibition at 1 µM in assay [3] of 100%.
`CCCCCCCCN(C[C@@]1(O)CC[C@@]2(C)C(CC[C@@H]3[C@@H]2CC[C@]2(C)C(=O)CC[C@@H]32)C1)C(=O)C1CC1` (stereo partly drawn) gave an inhibition at 1 µM in [4] of 0%. Besides, at 0.1 µM the inhibition in assay [5] was 0%. Moreover, the IC50 in assay [6] turned out to be 57 nM.
Regarding `C[C@]12CC[C@](O)(CN(CC3CCCCC3)C(=O)C3CC3)CC1CC[C@@H]1[C@@H]2CC[C@]2(C)C(=O)CC[C@@H]12` (stereo partly drawn), in assay [4], the inhibition at 1 µM came out at 0%. The same compound returned an inhibition at 0.1 µM in [5] of 1%. The midpoint of inhibition in assay [7], the IC50, lay at 85 nM.
For the compound `CCCCN(CC1C2CC3CC(C2)CC1C3)C[C@@]1(O)CC[C@@]2(C)C(CC[C@@H]3[C@@H]2CC[C@]2(C)C(=O)CC[C@@H]32)C1` (stereo partly drawn), in assay [2], at 0.1 µM the inhibition was 3%. This compound had an IC50 in assay [7] of 80 nM. Besides, testing at 1 µM in [3] gave an inhibition of 7%.
For `C[C@]12CC[C@@]3(CC1CC[C@@H]1[C@@H]2CC[C@]2(C)C(=O)CC[C@@H]12)CN(CC(CN1CCOCC1)OC(=O)CCC1CCCC1)C(=O)O3` (stereo partly drawn), in that order: 4%, 74 nM and 6%.
With `CCCC(=O)N(CC1C2CC3CC(C2)CC1C3)C[C@@]1(O)CC[C@@]2(C)C(CC[C@@H]3[C@@H]2CC[C@]2(C)C(=O)CC[C@@H]32)C1` (stereo partly drawn), testing at 1 µM in assay [4] gave an inhibition of 96%. In assay [5], this compound gave an inhibition at 0.1 µM of 7%. In [7], the IC50 was 35 nM and 57 nM.
Turning to `C[C@]12CCC(=O)C=C1CC[C@@H]1[C@@H]2CC[C@]2(C)C(=O)CC[C@@H]12` [ANDROSTENEDIONE], the IC50 in [8] amounted to 489 nM; in [9], 650 nM.
Consider `C[C@]12CC[C@@H](O)C[C@H]1CC[C@@H]1[C@@H]2CC[C@]2(C)C(=O)CC[C@@H]12` [ETIOCHOLANOLONE], for which, in [1], the IC50 was found to be 182 nM. Also, the inhibition at 0.1 µM in assay [2] stood at 14%. Further, the inhibition at 1 µM in assay [3] was found to be 2%.
